Assay outcomes deposited in PubChem by The Scripps Research Institute Molecular Screening Center.
Only some compounds are listed: those with a hit (about 2.7% of all), similar ones and a draw of the others.
pPAFAH inh: inhibitors of human plasma PAF acetylhydrolase (pPAFAH); Q13093; 1.5% of 330,000 active; inhibition, % at 3.39 µM; AID 463082; recombinant pPAFAH, FP-rhodamine probe fluorescence polarization;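 active = inhibition above the mean inhibition across the screen plus 3 SD, cut at about 25% in these data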;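 note: inhibitors block binding of the rhodamine activity-based probe so polarization drops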
Target sequence (Q13093 whole entry, looked up): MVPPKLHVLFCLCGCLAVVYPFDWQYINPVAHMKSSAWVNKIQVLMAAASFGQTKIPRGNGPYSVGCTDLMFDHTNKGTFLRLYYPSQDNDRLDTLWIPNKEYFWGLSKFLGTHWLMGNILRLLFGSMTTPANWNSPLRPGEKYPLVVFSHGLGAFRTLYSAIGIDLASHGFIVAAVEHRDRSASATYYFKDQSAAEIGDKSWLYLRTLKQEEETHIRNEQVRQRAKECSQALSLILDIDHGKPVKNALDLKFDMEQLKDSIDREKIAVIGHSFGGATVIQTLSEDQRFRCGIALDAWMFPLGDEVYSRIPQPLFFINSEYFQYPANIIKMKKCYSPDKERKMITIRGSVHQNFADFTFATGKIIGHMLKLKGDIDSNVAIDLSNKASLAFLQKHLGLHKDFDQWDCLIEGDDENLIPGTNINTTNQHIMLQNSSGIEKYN
ARFGAP1 inhibitor: inhibits rat ARF GTPase activating protein 1; Q62848; 0.26% of 360,000 active; Arfgap1-stimulated ARF1 GTP hydrolysis, GDP FP detection; inhibition, % at 16.5 µM; AID 651572;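 active = inhibition above a per-plate limit, mean inhibition of low control wells plus 3 SD, cut at about 25% in these data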
Target sequence (Q62848 1-136 limits assumed): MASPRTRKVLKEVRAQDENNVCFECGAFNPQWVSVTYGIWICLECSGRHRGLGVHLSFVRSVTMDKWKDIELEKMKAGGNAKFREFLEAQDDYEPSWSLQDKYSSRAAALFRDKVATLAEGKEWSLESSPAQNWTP
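Repeats: one replicate per compound; assay system: rat Arfgap1 catalytic domain, aa 1-136; times: enzyme reaction 120 min at 25 °C after 20 min preincubation; detection: FP of antibody-bound GDP Alexa 633 tracer, ex 620/em 688 nm; benchmarks: high control wells lacking Arfgap1, low control full reaction with DMSO; reagent: human ARF1(Δ1-17)-GTP substrate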
PAFAH1B3 FP inh: inhibitors of human PAFAH1B3; 0.28% of 340,000 active; recombinant PAFAH1B3, FP-rhodamine probe, fluorescence polarization; AID 492972; inhibition, % at 3.39 µM;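 active = inhibition above the screen-wide average of all tested compounds plus 3 SD, cut at about 25% in these data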
ASAP1 GAP inh: inhibitors of human ASAP1 ArfGAP activity. Q9ULH1. AID 624377. inhibition, % at 16.5 µM. 0.19% of 360,000 active. ASAP1-stimulated ARF1 GTP hydrolysis, GDP FP detection; in the data active = inhibition above about 25%
PAFAH2 inh: inhibitors of human PAFAH2; recombinant PAFAH2, FP-rhodamine activity probe, fluorescence polarization; inhibition, % at 3.39 µM; 0.99% of 340,000 active; AID 492956;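 active = inhibition above the mean over all tested compounds plus 3 SD, cut at about 30% in these data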;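 note: inhibitors block probe labeling of enzyme so polarization drops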
PAFAH1B2 inh: blocks human PAF acetylhydrolase 1b catalytic subunit 2; P68402; AID 492953; inhibition, % at 3.39 µM; recombinant PAFAH1B2, FP-rhodamine activity probe, fluorescence polarization; 1.2% of 340,000 active;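 active = inhibition above the mean of all tested compounds plus 3 SD, cut at about 24% in these data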
Of the large screens only hits and unclear results are named; the others gave an inactive call.

O=C(O)c1ccc(Cl)c(S(=O)(=O)N(Cc2ccccc2)c2ccccc2Cl)c1	PAFAH1B2 inh 28
CCN(c1ccc(OC)cc1)S(=O)(=O)c1ccc2c(c1)CCN2C(=O)CCC(=O)O	none
CCN(c1ccccc1)S(=O)(=O)c1ccc(OC)c(NC(=O)Cc2ccc(OC)c(OC)c2)c1	none
COC(=O)C1=C(C)N(C)C(=NCc2ccc3c(c2)OCO3)NC1c1cccc(Cl)c1 (stereo not given)	none (no result: pPAFAH inh, PAFAH1B3 FP inh, PAFAH2 inh, PAFAH1B2 inh)
Nc1ccccc1SCCS(=O)(=O)c1ccc(Cl)cc1	PAFAH1B2 inh 28.0
CN(C)CC(=O)Nc1ccc(Oc2ccc(Cl)cc2)cc1	pPAFAH inh 26
COc1ccc(NC(=O)C2Cc3ccccc3C(=O)O2)cc1 (stereo not given)	none
O=C(O)c1ccc(/C=N\Nc2ccc(S(=O)(=O)N3CCOCC3)cc2[N+](=O)[O-])cc1	none
Oc1ccc(-c2nc3ccc4ccccc4c3c3c2CCC3)cc1O	pPAFAH inh 32.9
Cc1cc(=O)[nH]c2ccc(S(=O)(=O)Nc3ccc(O)cc3)cc12	none
CCN(CC)c1ccc(C(=O)OCC(=O)NCC2CCCO2)cc1 (stereo not given)	pPAFAH inh 31.8, PAFAH2 inh 72.6
Cc1ccc(NS(=O)(=O)c2cc(C(=O)OCC(=O)NCC3CCCO3)ccc2C)cc1 (stereo not given)	pPAFAH inh 34.3
O=C(COC(=O)/C=C/c1c(F)cccc1Cl)NCC1CCCO1 (stereo not given)	none (no result: pPAFAH inh)
CC1(OC(=O)CCc2ccccc2)C(=O)C=C2C=C(C3CC3)OC=C2C1=O (stereo not given)	pPAFAH inh 33 (no result: ARFGAP1 inhibitor, PAFAH1B3 FP inh, ASAP1 GAP inh, PAFAH2 inh, PAFAH1B2 inh)
CCOC(=O)[C@]12CCC=C1N(Cc1ccccc1)C(=O)[C@H](CC(=O)NCCCN1CCCC1=O)C2	none (no result: pPAFAH inh, PAFAH1B3 FP inh, PAFAH2 inh, PAFAH1B2 inh)
CCN(c1ccccc1)S(=O)(=O)c1cc(C(=O)O)ccc1C	PAFAH1B2 inh 53
Cc1ccc(CCNC(=O)C2CCC(=O)N2C2CCCC2)cc1 (stereo not given)	PAFAH1B2 inh 27
CCN(C(=O)CSc1cc(C)c2ccc(OC)cc2n1)C1CCS(=O)(=O)C1 (stereo not given)	none
COC(=O)[C@H]1[C@@H](C)N(Cc2ccccc2)C(=O)N[C@H]1c1cccc(C(F)(F)F)c1	none
O=C(O)CCN1C(=O)/C(=C/c2ccc(-c3nc4ccccc4s3)o2)SC1=S	none
COc1ccc(S(=O)(=O)Nc2cccc3c2O[C@H](CN(C)Cc2ccc(Oc4ccccc4)cc2)[C@@H](C)CN([C@H](C)CO)C3=O)cc1	pPAFAH inh 25.6
Cc1ccc2c(c1)/C(=N/OC(=O)c1ccc(F)cc1)CCS2	none
Cc1cc(=O)oc2c3c(cc(OCC(=O)NCCC(=O)O)c12)OC(C)(C)CC3	none (no result: pPAFAH inh)
CC(C)n1cnc2c(NCc3ccccc3)cc(Cc3ccc(F)cc3)cc21	pPAFAH inh 27.8
CCC(C)(C)n1nnnc1C(c1cc2ccc(OC)cc2[nH]c1=O)N1CCc2ccccc2C1 (stereo not given)	none
Cc1ccc(C)n1NC(=O)c1ccccc1[N+](=O)[O-]	none
O=C(CSc1n[nH]c(-c2ccc(S(=O)(=O)N3CCCCC3)cc2)n1)Nc1nccs1	PAFAH1B2 inh 38.6
O=C(CSc1nnc(Cc2cccs2)n1-c1ccc(Cl)cc1)NCc1ccc2c(c1)OCO2	pPAFAH inh 24.9
CCc1nc2ccc(C(=O)NCCCN(C)C)cn2c1N(C)Cc1ccc(OC)cc1	none (no result: pPAFAH inh, PAFAH1B3 FP inh, PAFAH2 inh, PAFAH1B2 inh)
O=C(O)c1cccc(N2C(=O)/C(=C/c3ccc(SCc4ccc(Cl)cc4)o3)SC2=S)c1	PAFAH1B2 inh 33.9 (no result: pPAFAH inh)
CC(=O)c1c(COC(=O)c2ccc(F)cc2)nc2ccccc2[n+]1[O-]	none (no result: PAFAH1B3 FP inh, PAFAH2 inh, PAFAH1B2 inh)
COc1cc(/C=C/C(=O)OCC(=O)NC(=O)NC(C)C)cc(OC)c1OC	none
COc1ccc2cc(C(c3nnnn3C(C)(C)C)N3CCc4ccccc4C3)c(=O)[nH]c2c1 (stereo not given)	pPAFAH inh 34 (no result: ARFGAP1 inhibitor, PAFAH1B3 FP inh, ASAP1 GAP inh, PAFAH2 inh, PAFAH1B2 inh)
Cc1nn2c(=O)cc(COC(=O)c3c(F)cccc3Cl)nc2s1	none
Cc1ccc(NC(=O)c2ncn(CCCN(C)CCc3ccccn3)n2)cc1C	none (no result: pPAFAH inh)
CCc1ccc(NC(=O)CSc2nc(CSc3ccc(C)cc3)cc(=O)[nH]2)cc1	pPAFAH inh 26.9, PAFAH1B2 inh 54.3
COc1cc2[nH]c3c(Cl)ncnc3c2cc1OC	none
COc1ccc(C2NC(=S)N(Cc3ccc(Cl)cc3)C(C)=C2C(C)=O)cc1 (stereo not given)	none (no result: pPAFAH inh, PAFAH1B3 FP inh, PAFAH2 inh, PAFAH1B2 inh)
